# How the values were obtained:
# [1] = target: GABA-A receptor; alpha-1/beta-2/gamma-2 (Homo sapiens) (UniProt P14867+P47870+P18507); assay: Positive allosteric modulation of human alpha1beta2gamma2 GABA receptor expressed in Xenopus laevis oocytes at 1 uM; assay type: cell-based; conditions: Oocyte
# Summary of the method: (§1)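 Two-electrode voltage clamp on oocytes expressing human α/β/γ2 subtypes, used 2–10 days after injection. […] Baseline was the mean of three GABA-alone pulses. Result is % modulation, mean ± SEM over individual oocytes.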
# [2] = target: T1, GABA-A receptor; alpha-2/beta-3/gamma-2 (Homo sapiens) (UniProt P18507+P28472+P47869); assay: Positive allosteric modulation of human alpha2beta3gamma2 GABA receptor expressed in Xenopus laevis oocytes at 1 uM; assay type: cell-based; conditions: Oocyte; summary of the method: as §1
# [3] = target: T2, GABA-A receptor; alpha-5/beta-3/gamma-2 (Homo sapiens) (UniProt P18507+P28472+P31644); assay: Positive allosteric modulation of human alpha5beta3gamma2 GABA receptor expressed in Xenopus laevis oocytes at 1 uM; assay type: cell-based; conditions: Oocyte; summary of the method: as §1
# [4] = target: GABA-A receptor; alpha-3/beta-3/gamma-2 (Homo sapiens) (UniProt P18507+P28472+P34903); assay: Positive allosteric modulation of human alpha3beta3gamma2 GABA receptor expressed in Xenopus laevis oocytes at 1 uM; assay type: cell-based; conditions: Oocyte; summary of the method: as §1
# [5] = target: T2, GABA-A receptor; alpha-5/beta-3/gamma-2 (Homo sapiens); assay: Negative allosteric modulation of human alpha5beta3gamma2 GABA receptor expressed in Xenopus laevis oocytes at 1 uM; assay type: cell-based; conditions: Oocyte; summary of the method: as §1
# [6] = target: T3, GABA-A receptor; alpha-5/beta-3/gamma-2 (Homo sapiens, UniProt P18507+P28472+P31644); assay: Displacement of [3H]flunitrazepam from human alpha5beta3gamma2 GABA receptor in Sf9 membranes after 1 hr by liquid scintillation counting
# T3 sequence (P18507 whole entry): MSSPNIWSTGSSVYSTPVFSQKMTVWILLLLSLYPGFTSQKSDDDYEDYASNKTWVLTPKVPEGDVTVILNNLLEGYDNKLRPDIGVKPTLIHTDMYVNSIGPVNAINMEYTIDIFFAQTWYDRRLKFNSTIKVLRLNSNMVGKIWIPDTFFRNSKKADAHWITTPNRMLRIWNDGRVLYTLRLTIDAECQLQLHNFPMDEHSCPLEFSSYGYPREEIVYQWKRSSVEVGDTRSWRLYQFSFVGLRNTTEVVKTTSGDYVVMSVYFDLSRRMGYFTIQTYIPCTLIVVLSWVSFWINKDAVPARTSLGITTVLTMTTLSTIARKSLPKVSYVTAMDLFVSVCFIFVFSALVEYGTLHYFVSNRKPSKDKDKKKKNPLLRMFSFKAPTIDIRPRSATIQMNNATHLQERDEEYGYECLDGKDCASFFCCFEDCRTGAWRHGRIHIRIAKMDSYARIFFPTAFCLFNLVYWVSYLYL
# T3 sequence (P28472 whole entry): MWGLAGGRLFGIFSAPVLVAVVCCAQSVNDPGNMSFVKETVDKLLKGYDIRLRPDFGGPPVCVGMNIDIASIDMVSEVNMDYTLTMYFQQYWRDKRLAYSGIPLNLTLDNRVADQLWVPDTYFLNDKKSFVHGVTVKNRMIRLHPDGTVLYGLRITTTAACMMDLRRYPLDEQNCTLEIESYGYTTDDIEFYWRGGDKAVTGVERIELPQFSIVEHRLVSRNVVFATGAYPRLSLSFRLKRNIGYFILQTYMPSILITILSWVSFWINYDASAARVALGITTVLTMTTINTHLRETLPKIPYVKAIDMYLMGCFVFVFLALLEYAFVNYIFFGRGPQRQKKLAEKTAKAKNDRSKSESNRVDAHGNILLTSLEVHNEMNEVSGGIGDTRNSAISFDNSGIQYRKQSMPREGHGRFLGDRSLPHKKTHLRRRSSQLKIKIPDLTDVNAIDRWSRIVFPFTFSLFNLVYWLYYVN
# T3 sequence (P31644 whole entry): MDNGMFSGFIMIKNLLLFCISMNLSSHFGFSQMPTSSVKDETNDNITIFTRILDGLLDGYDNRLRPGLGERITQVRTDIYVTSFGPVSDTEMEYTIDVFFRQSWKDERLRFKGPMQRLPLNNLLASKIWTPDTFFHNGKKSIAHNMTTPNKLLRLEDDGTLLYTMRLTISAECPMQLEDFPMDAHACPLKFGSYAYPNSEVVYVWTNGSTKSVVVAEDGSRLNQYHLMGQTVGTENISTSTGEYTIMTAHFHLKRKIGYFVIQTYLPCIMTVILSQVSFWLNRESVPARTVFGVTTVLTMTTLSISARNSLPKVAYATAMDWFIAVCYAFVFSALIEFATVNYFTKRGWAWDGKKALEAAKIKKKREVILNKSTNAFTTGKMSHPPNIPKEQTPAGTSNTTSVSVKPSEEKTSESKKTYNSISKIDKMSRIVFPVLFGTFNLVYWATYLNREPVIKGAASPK
# Summary of the method: (§2)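 [3H]Flunitrazepam (3 nM) competition on recombinant Sf9 membranes co-expressing α, β and γ2 subunits. Compound incubated 1 h at 4 °C in 20 mM Tris–citrate, 200 mM NaCl, pH 7.8, with membrane protein.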
# [7] = target: T4, GABA-A receptor; alpha-2/beta-3/gamma-2 (Homo sapiens, UniProt P18507+P28472+P47869); assay: Displacement of [3H]flunitrazepam from human alpha2beta3gamma2 GABA receptor in Sf9 membranes after 1 hr by liquid scintillation counting; summary of the method: as §2
# T4 sequence (P18507 whole entry): T3 sequence (P18507 whole entry)
# T4 sequence (P28472 whole entry): T3 sequence (P28472 whole entry)
# T4 sequence (P47869 whole entry): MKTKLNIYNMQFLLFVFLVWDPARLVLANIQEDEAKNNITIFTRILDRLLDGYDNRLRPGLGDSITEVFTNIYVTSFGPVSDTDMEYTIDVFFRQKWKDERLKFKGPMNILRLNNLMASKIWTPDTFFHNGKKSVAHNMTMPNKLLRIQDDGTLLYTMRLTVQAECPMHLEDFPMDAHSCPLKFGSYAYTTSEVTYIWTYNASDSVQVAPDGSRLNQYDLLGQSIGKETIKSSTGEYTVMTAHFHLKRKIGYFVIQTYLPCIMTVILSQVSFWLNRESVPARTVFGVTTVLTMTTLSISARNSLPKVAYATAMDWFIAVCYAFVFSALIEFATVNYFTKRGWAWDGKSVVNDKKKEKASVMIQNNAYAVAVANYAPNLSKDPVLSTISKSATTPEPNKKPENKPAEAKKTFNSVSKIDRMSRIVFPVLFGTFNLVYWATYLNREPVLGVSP
# [8] = target: T1, GABA-A receptor; alpha-2/beta-3/gamma-2 (Homo sapiens); assay: Negative allosteric modulation of human alpha2beta3gamma2 GABA receptor expressed in Xenopus laevis oocytes at 1 uM; assay type: cell-based; conditions: Oocyte; summary of the method: as §1
SMILES,Activity [2],Activity [3],Activity [5],other results
CN1C(=O)CN=C(c2ccccc2)c2cc(Cl)ccc21,177%,153%,–,Activity [1]: 192%; Activity [4]: 207%
CC1CN(C(=O)c2nnc3c(-c4ncccn4)c(F)ccc3c2N)C1,18%,0%,–,–
Nc1c(C(=O)N2CC(F)(F)C2)nnc2c(-c3ncccn3)cccc12,6%,–,4%,–
CC1CN(C(=O)c2nnc3c(-c4ncccn4)cccc3c2N)C1,14%,–,35%,–
Nc1c(C(=O)N2CCC2)nnc2c(-c3ncccn3)c(F)ccc12,8%,10%,–,–
Nc1c2c(nc3c(-c4cncnc4)cccc13)CN(C1CCC1)C2=O,18%,–,2%,Ki [6]: 12 nM; Ki [7]: 1.5 nM
Nc1c(C(=O)N2CCC2)nnc2c(-c3ncccn3)cccc12,–,–,22%,Activity [8]: 5%
Nc1c(C(=O)N2CC(F)(F)C2)nnc2c(-c3ncccn3)c(F)ccc12,–,13%,–,Activity [8]: 7%

# Reference: ChEMBL document CHEMBL1629416, “Developing dual functional allosteric modulators of GABA(A) receptors” (Bioorg Med Chem, 2010)
